# Test results published in ChEMBL document CHEMBL5724801, “EUbOPEN Chemogenomics Library - Multiplex” (2024).
# Several values for one entry are separate records, joined by “and”; a condition that tells them apart may be missing. Equal entries are not always repeated.
# System: HEK-293T
# Experiment: Multiplex assay against HEK293T
# Type: toxicity, cell-based
# Conditions: human
# In short: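 Tubulin, mitochondrial-mass and membrane-permeability phenotypes are per cents of healthy-nucleus cells. Cells were gated by CellPathfinder machine learning into Hoechst high-intensity objects or normal cells, normal cells into healthy, pyknosed or fragmented nuclei, and pyknosed cells into mitotic or apoptotic. Before that, live cells stained at seeding with Hoechst33342, BioTracker Green Microtubule Cytoskeleton Dye, MitoTracker Red and Annexin V Alexa Fluor 680 were imaged on a CQ1 microscope at 37°C and 5% CO2 after compound addition.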
# [1] = 12 h, 1 µM, compound concentration 1 uM
# [2] = 12 h, 10 µM, compound concentration 10 uM
# [3] = 24 h, 1 µM, compound concentration 1 uM
# [4] = 24 h, 10 µM, compound concentration 10 uM
# [5] = 48 h, 1 µM, compound concentration 1 uM
# [6] = 48 h, 10 µM, compound concentration 10 uM
compound,measurement,setting,value
O=S(=O)(c1ccccc1)c1cnc2c(N3CCNCC3)cccc2c1 [INTEPIRDINE],Population Apoptotic (%),[1],40% and 50%
same,Population Fragmented Nuclei (%),[1],7%
same,Population Healthy Nuclei (%),[1],80% and 74%
same,Population Hoechst High Intensity Objects (%),[1],7% and 10%
same,Population Membrane Permeable-Phenotype (%),[1],0%
same,Population Mitochondria Different-Phenotype (%),[1],54% and 69%
same,Population Mitotic Cells (%),[1],60% and 50%
same,Population Normal (%),[1],92% and 89%
same,Population Pyknosed Nuclei (%),[1],12% and 17%
same,Population Tubulin-Different-Phenotype (%),[1],43% and 23%
same,Total Cell Count,[1],403 and 336
same,Population Apoptotic (%),[2],51% and 46%
same,Population Fragmented Nuclei (%),[2],8% and 4%
same,Population Healthy Nuclei (%),[2],72% and 79%
same,Population Hoechst High Intensity Objects (%),[2],10% and 7%
same,Population Membrane Permeable-Phenotype (%),[2],0%
same,Population Mitochondria Different-Phenotype (%),[2],70% and 76%
same,Population Mitotic Cells (%),[2],48% and 53%
same,Population Normal (%),[2],89% and 92%
same,Population Pyknosed Nuclei (%),[2],18% and 15%
same,Population Tubulin-Different-Phenotype (%),[2],58% and 50%
same,Total Cell Count,[2],326 and 349
same,Population Apoptotic (%),[3],28% and 58%
same,Population Fragmented Nuclei (%),[3],6% and 7%
same,Population Healthy Nuclei (%),[3],80% and 85%
same,Population Hoechst High Intensity Objects (%),[3],5%
same,Population Membrane Permeable-Phenotype (%),[3],0%
same,Population Mitochondria Different-Phenotype (%),[3],35% and 43%
same,Population Mitotic Cells (%),[3],71% and 41%
same,Population Normal (%),[3],94%
same,Population Pyknosed Nuclei (%),[3],12% and 7%
same,Population Tubulin-Different-Phenotype (%),[3],26% and 14%
same,Total Cell Count,[3],530 and 416
same,Population Apoptotic (%),[4],52% and 51%
same,Population Fragmented Nuclei (%),[4],11% and 9%
same,Population Healthy Nuclei (%),[4],75% and 82%
same,Population Hoechst High Intensity Objects (%),[4],6% and 4%
same,Population Membrane Permeable-Phenotype (%),[4],0%
same,Population Mitochondria Different-Phenotype (%),[4],50% and 61%
same,Population Mitotic Cells (%),[4],47% and 48%
same,Population Normal (%),[4],93% and 95%
same,Population Pyknosed Nuclei (%),[4],12% and 8%
same,Population Tubulin-Different-Phenotype (%),[4],33% and 42%
same,Total Cell Count,[4],439 and 458
same,Population Apoptotic (%),[5],17% and 25%
same,Population Fragmented Nuclei (%),[5],12% and 13%
same,Population Healthy Nuclei (%),[5],80% and 79%
same,Population Hoechst High Intensity Objects (%),[5],4% and 3%
same,Population Membrane Permeable-Phenotype (%),[5],1% and 0%
same,Population Mitochondria Different-Phenotype (%),[5],25% and 26%
same,Population Mitotic Cells (%),[5],82% and 75%
same,Population Normal (%),[5],95% and 96%
same,Population Pyknosed Nuclei (%),[5],7% and 6%
same,Population Tubulin-Different-Phenotype (%),[5],16% and 12%
same,Total Cell Count,[5],866 and 641
same,Population Apoptotic (%),[6],40% and 18%
same,Population Fragmented Nuclei (%),[6],14% and 11%
same,Population Healthy Nuclei (%),[6],75% and 82%
same,Population Hoechst High Intensity Objects (%),[6],4%
same,Population Membrane Permeable-Phenotype (%),[6],0%
same,Population Mitochondria Different-Phenotype (%),[6],45% and 38%
same,Population Mitotic Cells (%),[6],59% and 81%
same,Population Normal (%),[6],95%
same,Population Pyknosed Nuclei (%),[6],10% and 5%
same,Population Tubulin-Different-Phenotype (%),[6],30% and 27%
same,Total Cell Count,[6],606 and 673
C=C(C)[C@H]1CN[C@H](C(=O)O)[C@H]1CC(=O)O [KAINIC ACID],Population Apoptotic (%),[1],11.5% and 6.48%
same,Population Fragmented Nuclei (%),[1],2.06% and 6.54%
same,Population Healthy Nuclei (%),[1],64.6% and 22.88%
same,Population Hoechst High Intensity Objects (%),[1],0%
same,Population Membrane Permeable-Phenotype (%),[1],0.91% and 0%
same,Population Mitochondria Different-Phenotype (%),[1],37.44% and 14.29%
same,Population Mitotic Cells (%),[1],88.5% and 93.52%
same,Population Normal (%),[1],100%
same,Population Pyknosed Nuclei (%),[1],33.33% and 70.59%
same,Total Cell Count,[1],339 and 153
same,Population Apoptotic (%),[2],12.5% and 13.33%
same,Population Fragmented Nuclei (%),[2],12.27% and 2.55%
same,Population Hoechst High Intensity Objects (%),[2],0.26% and 0%
same,Population Membrane Permeable-Phenotype (%),[2],0%
same,Population Mitochondria Different-Phenotype (%),[2],22.58% and 24.24%
same,Population Mitotic Cells (%),[2],87.5% and 86.67%
same,Population Normal (%),[2],99.74% and 100%
same,Total Cell Count,[2],384 and 157
same,Population Apoptotic (%),[3],14% and 18.07%
same,Population Fragmented Nuclei (%),[3],2.44% and 4.97%
same,Population Healthy Nuclei (%),[3],77.19% and 43.48%
same,Population Hoechst High Intensity Objects (%),[3],0%
same,Population Membrane Permeable-Phenotype (%),[3],0.79% and 1.43%
same,Population Mitochondria Different-Phenotype (%),[3],12.14% and 7.14%
same,Population Mitotic Cells (%),[3],86% and 81.93%
same,Population Normal (%),[3],100%
same,Population Pyknosed Nuclei (%),[3],20.37% and 51.55%
same,Population Tubulin-Different-Phenotype (%),[3],8.97% and 5.71%
same,Population Apoptotic (%),[4],9.33% and 14.16%
same,Population Fragmented Nuclei (%),[4],9.95% and 0%
same,Population Healthy Nuclei (%),[4],77.19% and 40.84%
same,Population Hoechst High Intensity Objects (%),[4],0%
same,Population Membrane Permeable-Phenotype (%),[4],0.22% and 0%
same,Population Mitochondria Different-Phenotype (%),[4],11.33% and 7.69%
same,Population Mitotic Cells (%),[4],90.67% and 85.84%
same,Population Normal (%),[4],100%
same,Population Tubulin-Different-Phenotype (%),[4],4.89% and 1.28%
same,Population Apoptotic (%),[5],7.41% and 12.12%
same,Population Fragmented Nuclei (%),[5],6.01% and 2.75%
same,Population Healthy Nuclei (%),[5],85.97% and 71.37%
same,Population Hoechst High Intensity Objects (%),[5],0.07% and 0%
same,Population Membrane Permeable-Phenotype (%),[5],5.09% and 4.4%
same,Population Mitochondria Different-Phenotype (%),[5],10.62% and 17.03%
same,Population Mitotic Cells (%),[5],92.59% and 87.88%
same,Population Normal (%),[5],99.93% and 100%
same,Population Apoptotic (%),[6],13.71% and 22.5%
same,Population Fragmented Nuclei (%),[6],7.14% and 1.13%
same,Population Healthy Nuclei (%),[6],83.02% and 68.8%
same,Population Hoechst High Intensity Objects (%),[6],0% and 0.75%
same,Population Membrane Permeable-Phenotype (%),[6],4.88% and 2.19%
same,Population Mitochondria Different-Phenotype (%),[6],10.71% and 14.75%
same,Population Mitotic Cells (%),[6],86.29% and 77.5%
same,Population Normal (%),[6],100% and 99.25%
CCCCCCNC(=O)Nc1ccc(S(=O)(=O)Nc2ccc(CCNC[C@H](O)COc3ccc(O)cc3)cc2)cc1 [L-755507],Population Apoptotic (%),[1],35% and 31%
same,Population Fragmented Nuclei (%),[1],8% and 6%
same,Population Healthy Nuclei (%),[1],84% and 83%
same,Population Hoechst High Intensity Objects (%),[1],7%
same,Population Membrane Permeable-Phenotype (%),[1],0%
same,Population Mitochondria Different-Phenotype (%),[1],39% and 64%
same,Population Mitotic Cells (%),[1],64% and 68%
same,Population Normal (%),[1],92%
same,Population Pyknosed Nuclei (%),[1],7% and 10%
same,Population Tubulin-Different-Phenotype (%),[1],28% and 32%
same,Total Cell Count,[1],494 and 403
same,Population Apoptotic (%),[2],58% and 71%
same,Population Fragmented Nuclei (%),[2],10% and 8%
same,Population Healthy Nuclei (%),[2],74% and 79%
same,Population Hoechst High Intensity Objects (%),[2],17% and 7%
same,Population Membrane Permeable-Phenotype (%),[2],0%
same,Population Mitochondria Different-Phenotype (%),[2],69% and 87%
same,Population Mitotic Cells (%),[2],41% and 28%
same,Population Normal (%),[2],82% and 92%
same,Population Pyknosed Nuclei (%),[2],14% and 11%
same,Population Tubulin-Different-Phenotype (%),[2],68% and 61%
same,Total Cell Count,[2],384 and 341
same,Population Apoptotic (%),[3],19% and 30%
same,Population Fragmented Nuclei (%),[3],9% and 11%
same,Population Healthy Nuclei (%),[3],80%
same,Population Hoechst High Intensity Objects (%),[3],5% and 4%
same,Population Membrane Permeable-Phenotype (%),[3],0%
same,Population Mitochondria Different-Phenotype (%),[3],20% and 42%
same,Population Mitotic Cells (%),[3],80% and 70%
same,Population Normal (%),[3],94% and 95%
same,Population Pyknosed Nuclei (%),[3],9% and 7%
same,Population Tubulin-Different-Phenotype (%),[3],20% and 22%
same,Total Cell Count,[3],634 and 547
same,Population Apoptotic (%),[4],26% and 48%
same,Population Fragmented Nuclei (%),[4],8% and 7%
same,Population Healthy Nuclei (%),[4],80% and 83%
same,Population Hoechst High Intensity Objects (%),[4],14% and 9%
same,Population Membrane Permeable-Phenotype (%),[4],0%
same,Population Mitochondria Different-Phenotype (%),[4],59% and 68%
same,Population Mitotic Cells (%),[4],73% and 51%
same,Population Normal (%),[4],85% and 90%
same,Population Pyknosed Nuclei (%),[4],11% and 9%
same,Population Tubulin-Different-Phenotype (%),[4],42% and 51%
same,Total Cell Count,[4],461 and 402
same,Population Apoptotic (%),[5],10% and 15%
same,Population Fragmented Nuclei (%),[5],12% and 13%
same,Population Healthy Nuclei (%),[5],81% and 80%
same,Population Hoechst High Intensity Objects (%),[5],3% and 5%
same,Population Membrane Permeable-Phenotype (%),[5],2%
same,Population Mitochondria Different-Phenotype (%),[5],16% and 24%
same,Population Mitotic Cells (%),[5],89% and 84%
same,Population Normal (%),[5],96% and 94%
same,Population Pyknosed Nuclei (%),[5],6%
same,Population Tubulin-Different-Phenotype (%),[5],15% and 20%
same,Total Cell Count,[5],1052 and 775
same,Population Apoptotic (%),[6],46% and 65%
same,Population Fragmented Nuclei (%),[6],15% and 13%
same,Population Healthy Nuclei (%),[6],75% and 80%
same,Population Hoechst High Intensity Objects (%),[6],11% and 8%
same,Population Membrane Permeable-Phenotype (%),[6],1% and 0%
same,Population Mitochondria Different-Phenotype (%),[6],36% and 47%
same,Population Mitotic Cells (%),[6],53% and 34%
same,Population Normal (%),[6],88% and 91%
same,Population Pyknosed Nuclei (%),[6],9% and 5%
same,Population Tubulin-Different-Phenotype (%),[6],32% and 39%
same,Total Cell Count,[6],598 and 596
